According to the M2OR odorant receptor database:

What follows are compounds tested against T1, OR5P3 (Homo sapiens) (UniProt Q8WZ94). Conditions: stereoisomer not certain.
T1 sequence (whole entry): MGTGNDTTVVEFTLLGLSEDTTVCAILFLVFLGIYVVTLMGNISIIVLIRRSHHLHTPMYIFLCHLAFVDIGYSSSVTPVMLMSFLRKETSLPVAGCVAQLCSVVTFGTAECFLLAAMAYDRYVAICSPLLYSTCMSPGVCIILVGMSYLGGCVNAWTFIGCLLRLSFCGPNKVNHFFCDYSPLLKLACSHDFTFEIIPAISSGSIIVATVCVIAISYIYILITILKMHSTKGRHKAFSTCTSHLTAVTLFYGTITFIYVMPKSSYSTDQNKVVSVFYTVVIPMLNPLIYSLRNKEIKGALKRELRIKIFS
Outline: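 Transient luciferase assays in mammalian cell lines were common, though methods varied by source. The values come from published papers and their supplementary material, with extra details from the original authors when needed. Responsive refers to a measured signal the original authors judged statistically different from baseline, and non-responsive (inactive) to the remainder.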

Odorant receptor agonist call, active:
CCCCCCO, CCCCCCCO

Odorant receptor agonist call, inactive:
CCCCCC=O, CCCC(=O)C(C)=O, CC(=O)OCc1ccccc1, CCCCCCCCCCO, CCCCC(=O)CC, CCCCCCCCCC(=O)[O-].[H+], CCCCCCCCS, CCCCCC(=O)CC, CCCCCCCCO, CC(=O)Oc1ccccc1, CC12CCC(CC1=O)C2(C)C (stereo not given), CCC(C(=O)O)c1ccccc1 (stereo not given), CCCCC(C)=O, C=C(C)C1CCC(C)C(=O)C1 (stereo not given), CCCCCCC(=O)[O-].[H+], CCCC(C)=O, CCCCC(=O)O, O=C1CCOc2ccccc21, CCCCCCC(C)=O, O=C(c1ccccc1)c1ccccc1, CCCCCCCCCS, CCCCOC(=O)C(C)OC(=O)CCC (stereo not given), CC(C)=CCCC(C)CCO (stereo not given), CCOC(=O)C(C)C, CCC(=O)C(=O)CC, CCCCCO, CCCCCCCCCO, O=C1Cc2ccccc2O1
